Laboratory results from ChEMBL document CHEMBL3608272, “Design, synthesis and anticancer properties of novel oxa/azaspiro[4,5]trienones as potent apoptosis inducers through mitochondrial disruption” (2015).

Columns and labels:
Type in all cases: functional
[1] = system: A549; experiment: Anti-proliferative activity against human A549 cells incubated for 48 hrs by SRB assay; conditions: A549, 48 h
[2] = system: DU-145; experiment: Anti-proliferative activity against human DU145 cells incubated for 48 hrs by SRB assay; conditions: DU-145, 48 h
How it was run: (§1)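 SRB assay. Cells in DMEM with 10% FBS were seeded and grown 24 h at 37 °C in CO2. Compounds were diluted from a 10 mM DMSO stock to 1, 5 and 10 µM, with DMSO at most 0.1%, and exposed 48 h. Cells were fixed with 10% TCA for 60 min at 4 °C and stained 20 min at room temperature with 0.4% SRB in 1% acetic acid. Dye was eluted with 10 mM trizma base and absorbance read at 540 nm. Run in triplicate; GI50 given as mean ± SD of three determinations.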

[3] = system: HepG2; experiment: Anti-proliferative activity against human HepG2 cells incubated for 48 hrs by SRB assay; conditions: HepG2, 48 h; how it was run: as §1
[4] = system: MCF7; experiment: Anti-proliferative activity against human MCF7 cells incubated for 48 hrs by SRB assay; conditions: MCF7, 48 h; how it was run: as §1

| Structure (SMILES) | GI50 [1] | GI50 [2] | GI50 [3] | GI50 [4] |
| --- | --- | --- | --- | --- |
| CN1C(=O)C(c2ccc(C=O)cc2)=C(c2ccccc2)C12C=CC(=O)C=C2 | 36.2 µM | 18.2 µM | 12.7 µM | 11.1 µM |
| CN1C(=O)C(c2ccc(C(F)(F)F)cc2)=C(c2ccccc2)C12C=CC(=O)C=C2 | 30.3 µM | 17.6 µM | 13.7 µM | 8.1 µM |
| CN1C(=O)C(c2ccc(C#N)cc2)=C(c2ccccc2)C12C=CC(=O)C=C2 | 25.4 µM | 11.6 µM | 16.6 µM | 13.6 µM |
| CN1C(=O)C(c2ccoc2)=C(c2ccccc2)C12C=CC(=O)C=C2 | 126 µM | 91.2 µM | 62.8 µM | 52.7 µM |
| CSc1ccc(C2=C(c3ccccc3)C3(C=CC(=O)C=C3)N(C)C2=O)cc1 | 50.4 µM | 26.4 µM | 18.7 µM | 15.8 µM |
| CC/C(=C(\c1ccccc1)c1ccc(OCCN(C)C)cc1)c1ccccc1 [TAMOXIFEN] | 24.4 µM | 19.3 µM | – | 8 µM |
| CN1C(=O)C(c2ccccc2)=C(c2ccccc2)C12C=CC(=O)C=C2 | 22.5 µM | 15.5 µM | 9.2 µM | 8.2 µM |
| COc1ccc(C2=C(c3ccccc3)C3(C=CC(=O)C=C3)N(C)C2=O)c(OC)c1 | 101 µM | 62.7 µM | 69.1 µM | 71.7 µM |

Molecules with a lower GI50 [1], results first:

| GI50 [1] | GI50 [2] | GI50 [3] | GI50 [4] | Structure (SMILES) |
| --- | --- | --- | --- | --- |
| 1.9 µM | 0.95 µM | 1.4 µM | 1.6 µM | COc1cccc2c1C(=O)c1c(O)c3c(c(O)c1C2=O)C[C@@](O)(C(=O)CO)C[C@@H]3O[C@H]1C[C@H](N)[C@H](O)[C@H](C)O1 [DOXORUBICIN] |
| 8.1 µM | 2.4 µM | 3.3 µM | 1.7 µM | O=C1C=CC2(C=C1)OC(=O)C(c1ccc(CO)cc1)=C2c1ccccc1 |
| 21.1 µM | 12.1 µM | 10.4 µM | 7.4 µM | Cc1ccc(C2=C(c3ccccc3)C3(C=CC(=O)C=C3)N(C)C2=O)cc1Cl |
| 16.6 µM | 8.2 µM | 13.9 µM | 3.6 µM | CN1C(=O)C(c2ccc(C=O)s2)=C(c2ccccc2)C12C=CC(=O)C=C2 |
| 6.2 µM | 2.7 µM | 3.5 µM | 3.4 µM | O=C1C=CC2(C=C1)OC(=O)C(c1ccc(O)cc1)=C2c1ccccc1 |
